# Source: PubChem BioAssay AID588751 (Vanderbilt Specialized Chemistry Center, 2011)
# Target: Muscarinic acetylcholine receptor M4 (Rattus norvegicus) (UniProt P08485)
# Assay: ACh potentiation at rat M4, late-stage follow-up, counter-screen for M4 PAM project, CHO Gqi5 cells, calcium (AID 588751)
# Details: calcium fluorescence, ACh EC20
# Procedure, shortened: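 Signal: kinetic calcium fluorescence with Fluo-4 dye / Material: CHO cells stably co-expressing rat M4 receptor and chimeric Gqi5 / Doses: dose series in 0.3% DMSO final / Probe or stimulus: acetylcholine at EC20, then acetylcholine at EC80 / Timing: 144 s compound pre-exposure, EC80 ACh 86 s after EC20, 37 °C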
# Sequence of Muscarinic acetylcholine receptor M4 (Rattus norvegicus) (P08485 whole entry, looked up): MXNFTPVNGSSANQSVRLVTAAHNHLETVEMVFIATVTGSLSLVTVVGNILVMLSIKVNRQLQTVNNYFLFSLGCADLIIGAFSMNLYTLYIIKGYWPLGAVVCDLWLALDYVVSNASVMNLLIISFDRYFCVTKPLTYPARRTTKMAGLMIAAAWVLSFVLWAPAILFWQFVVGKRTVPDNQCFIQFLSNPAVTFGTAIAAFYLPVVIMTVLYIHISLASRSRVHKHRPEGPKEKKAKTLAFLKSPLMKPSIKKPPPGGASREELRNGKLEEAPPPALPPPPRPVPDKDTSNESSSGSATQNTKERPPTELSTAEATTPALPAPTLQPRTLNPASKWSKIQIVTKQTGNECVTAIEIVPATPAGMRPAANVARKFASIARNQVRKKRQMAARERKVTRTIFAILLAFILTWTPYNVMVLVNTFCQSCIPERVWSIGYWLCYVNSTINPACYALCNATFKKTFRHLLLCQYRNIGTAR
row,SMILES,EC50
1,Cc1nc2sc(C(=O)NCc3ccc4c(c3)OCO4)c(N)c2c(C)c1Cl,61.6 nM
2,Cc1nc2sc(C(=O)NCc3cccc(F)c3F)c(N)c2c(C)c1Cl,114 nM
3,Cc1nc2sc(C(=O)NCc3ccccc3)c(N)c2c(C)c1Cl,126 nM
4,Cc1nc2sc(C(=O)NC3CC3)c(N)c2c(C)c1Cl,151 nM

# The next lines start with the values.
row,EC50,SMILES
1,229 nM,Cc1nc2sc(C(=O)NCCc3ccncc3)c(N)c2c(C)c1Cl
2,187 nM,Cc1nc2sc(C(=O)NCc3nccs3)c(N)c2c(C)c1Cl
3,173 nM,Cc1nc2sc(C(=O)NCc3ccncc3)c(N)c2c(C)c1Cl
4,527 nM,Cc1nc2sc(C(=O)NCc3ccncn3)c(N)c2c(C)c1Cl
5,272 nM,Cc1nc2sc(C(=O)NCc3cccnc3)c(N)c2c(C)c1Cl
